Reference: publication PMC3772774 (Molecular cancer therapeutics, 2013)
pIC50: −log10 of the molar value. One block for each molecule: values may come before it.

Experiments:
[1] = system: c-Myc activation; assay: c-Myc activation sensor luciferase assay in SK-ST stable cells; assay type: cell-based, human; details: for fold by which IC50 for sensor signal inhibition is higher than that of NTZ: SK-ST cells, PD98059 2hrs, U0126 1hr, Atorvastatin 16hrs
[2] = system: c-Myc; assay: c-Myc inhibition in different cancer cell lines; assay type: cell-based; details: read-out: IC50 for c-Myc inhibition, range over different cancer cell lines
In short: (§1)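 SKBR3 (McCoy's 5a), lymphoma (RPMI plus 3.96×10-4% 2-mercaptoethanol) and osteosarcoma 1325 (DMEM) cells, all with 10% FBS, at 37°C, 5% CO2, were exposed to test compound as in the sensor assay. Lysates (50μg protein) were immunoblotted for phospho-c-Myc (Thr58/Ser62) and c-Myc, with β-actin as loading control, then ECL and densitometry. IC50 came from a four-parameter nonlinear fit of fold-change against log concentration; ≥3 repeats.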

[3] = system: phospho c-Myc; assay: Western blot of endogenous phospho c-Myc in osteosarcoma cells; assay type: cell-based; details: read-out: IC50 of inhibition of phospho c-Myc level
In short: as §1

[4] = system: SKBR3 cells; assay: MTS cell toxicity assay in SKBR3 cells; assay type: cell-based, human
[5] = molecular target: full-length firefly luciferase (SK-FST cells) (Photinus pyralis, UniProt P08659); assay: Full-length firefly luciferase control assay in SK-FST stable cells; assay type: cell-based; details: 16hrs treatment
In short: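 SKBR3 cells stably expressing full-length firefly luciferase on a single vector, selected with 3μg/ml puromycin, grown in McCoy's 5a with 10% FBS at 37°C, 5% CO2. Test compound was applied for 16hrs. D-Luciferin (45μg/ml in PBS, pH 7.0) was added to the medium and IVIS images were taken at 2-min intervals until peak. Photon output was normalized to total lysate protein; ≥3 repeats.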

[6] = system: SK-ST xenografts; assay: SK-ST breast cancer xenograft model in nude mice; assay type: in vivo
[7] = system: phospho c-Myc; assay: Western blot of endogenous phospho c-Myc in lymphoma cells; assay type: cell-based; details: read-out: IC50 of inhibition of phospho c-Myc level
In short: as §1

[8] = system: SK-FST xenografts; assay: SK-FST breast cancer xenograft model in nude mice; assay type: in vivo; details: 200mg/kg gavage twice a day, about 18 days after implantation

full-length firefly luciferase (SK-FST cells), sequence (P08659 whole entry): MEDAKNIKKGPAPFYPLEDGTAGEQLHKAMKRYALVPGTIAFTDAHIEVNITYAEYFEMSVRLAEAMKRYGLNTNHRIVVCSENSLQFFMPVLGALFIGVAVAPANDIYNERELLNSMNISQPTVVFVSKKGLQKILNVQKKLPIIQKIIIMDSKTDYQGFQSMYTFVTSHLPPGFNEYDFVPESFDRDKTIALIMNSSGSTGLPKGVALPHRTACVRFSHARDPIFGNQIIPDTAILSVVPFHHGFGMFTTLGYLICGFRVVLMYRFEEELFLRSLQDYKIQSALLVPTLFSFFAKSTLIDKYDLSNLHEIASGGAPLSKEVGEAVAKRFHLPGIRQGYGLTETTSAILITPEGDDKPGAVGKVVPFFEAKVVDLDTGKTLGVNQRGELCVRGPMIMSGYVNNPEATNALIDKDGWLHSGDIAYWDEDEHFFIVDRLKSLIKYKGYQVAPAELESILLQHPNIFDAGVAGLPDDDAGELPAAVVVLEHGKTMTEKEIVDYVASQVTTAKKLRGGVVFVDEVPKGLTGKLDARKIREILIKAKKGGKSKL

fold by which IC50 for sensor signal inhibition is higher than that of NTZ [1]: about 50 fold
Compound: CC(C)c1c(C(=O)Nc2ccccc2)c(-c2ccccc2)c(-c2ccc(F)cc2)n1CC[C@@H](O)C[C@@H](O)CC(=O)O [Atorvastatin]

Compound: CC(=O)Oc1ccccc1C(=O)Nc1ncc([N+](=O)[O-])s1 [NTZ, nitazoxanide]
pIC50 [2]: 6.30 to 8.00
pIC50 [3]: 7.92
half-maximal lethal dose (LD50) [4]: about 1 μM
change of FL signal in SK-FST cells (direct effect on luciferase activity) [5]: no significant changes
pIC50 ([1]; Homo sapiens, 16 h, read-out: IC50 for the sensor signal inhibition): ~7.00
common side effects (diarrhea, vomiting, skin rash) ([6]; 200mg/kg gavage twice a day for 27 days): didn’t observe the common side effects
tumor growth by gross inspection and caliper measurements ([6]; 200mg/kg gavage twice a day, 27 days after implantation, P=0.00007 vs CMC): drastic inhibition of tumor growth
bioluminescent signal from SK-ST xenografts (c-Myc activation) ([6]; 200mg/kg gavage twice a day, vs CMC group): greatly inhibited
caspase-3 staining, average positive cells in each sample ([6]; tumor samples, 200mg/kg gavage twice a day, CMC group 5±2, P<0.03): 23±8 positive cells
endogenous phospho and c-Myc protein levels in tumor samples ([6]; western blot, NTZ vs CMC group): greatly reduced
pIC50 [7]: 6.36
bioluminescent signal of SK-FST xenografts [8]: sustained decrease of the signal

fold by which IC50 for sensor signal inhibition is higher than that of NTZ [1]: about 2000 fold
Compound: COc1cccc(-c2cc(=O)c3ccccc3o2)c1N [PD98059]

fold by which IC50 for sensor signal inhibition is higher than that of NTZ [1]: ~500 fold
Compound: N#CC(=C(/N)Sc1ccccc1N)/C(C#N)=C(/N)Sc1ccccc1N [U0126]
